Measurements reported in ChEMBL document CHEMBL1157379, “Transcriptional response of Candida parapsilosis following exposure to farnesol” (2007).
Active and inactive are the calls of the source. The calls are words filed in the database; no cut-off is given here.

Legend:
Candida parapsilosis [1] = test: Decrease in CGD gene ortholog accession number orf19.719 expression in Candida parapsilosis CLIB214 at 50 uM after 2 hrs by microarray based transcriptional profiling relative to control; format: functional
How it was run: (§1)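 Strain CLIB214 grown overnight in YPD at 30°C, diluted to A600 0.2 in fresh YPD at 30°C. After 4 h (A600 0.8), farnesol (40 mM methanol stock) added to 50 μM final, or an equal methanol volume as control; cells harvested 2 h later. RNA was accepted only with a 28S/18S ratio of 1.6–2.2. Cy3/Cy5-dCTP-labelled cDNA was made from 25 μg total RNA. Hybridisation was to duplicate-spotted 68-mer oligo arrays (3,849 genes) at 42°C for about 16 h. Six individual comparisons.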

Candida parapsilosis [2] = test: Increase in CGD gene ortholog accession number orf19.7235 expression in Candida parapsilosis CLIB214 at 50 uM after 2 hrs by microarray based transcriptional profiling relative to control; format: functional; how it was run: as §1
Candida parapsilosis [3] = test: Cell cycle arrest in Candida parapsilosis CLIB214 assessed as accumulation at G1 phase at 50 uM added 4 hrs after […] growth; format: functional, organism-based
How it was run: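 YPD culture diluted to A600 0.2 at 30°C. Farnesol added to 50 μM after 4 h. Budding cells scored by microscopy: unbudded as G1, small budded as S, large budded as G2/M. Compared with methanol controls.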

Candida parapsilosis [4] = test: Increase in GenBank accession number NP_943633.1 expression in Candida parapsilosis CLIB214 at 50 uM after 2 hrs by microarray based transcriptional profiling relative to control; format: functional
How it was run: (§2)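 Strain grown overnight in YPD at 30°C, diluted to A600 0.2 in YPD at 30°C; farnesol (40 mM methanol stock) added at 4 h (A600 0.8), final 50 μM; methanol-only control. Cells collected 2 h later for RNA. Labelled cDNA from 25 μg total RNA (Cy3/Cy5-dCTP) hybridized to 68-mer oligo arrays at 42°C ~16 h; six individual comparisons analysed statistically.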

Candida parapsilosis [5] = test: Increase in GIR2 gene expression in Candida parapsilosis CLIB214 at 50 uM after 2 hrs by microarray based transcriptional profiling relative to control; format: functional; how it was run: as §2
Candida albicans = test: Antifungal activity against Candida albicans assessed as microbila killing effect; format: functional
Candida parapsilosis [6] = test: Increase in CGD gene ortholog accession number orf19.3617 expression in Candida parapsilosis CLIB214 at 50 uM after 2 hrs by microarray based transcriptional profiling relative to control; format: functional; how it was run: as §1
Candida parapsilosis [7] = test: Increase in PDE2 gene expression in Candida parapsilosis CLIB214 at 50 uM after 2 hrs by microarray based transcriptional profiling relative to control; format: functional; how it was run: as §2
Candida parapsilosis [8] = test: Decrease in CGD gene ortholog accession number orf19.3704 expression in Candida parapsilosis CLIB214 at 50 uM after 2 hrs by microarray based transcriptional profiling relative to control; format: functional
How it was run: (§3)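 Cells in YPD at 30°C treated with 50 μM farnesol at 4 h, with a methanol control. RNA harvested 2 h later and kept only if 28S/18S ratio was 1.6–2.2 with no degradation. 25 μg total RNA oligo-dT primed and labeled with Cy3/Cy5-dCTP. Labeled cDNA hybridized about 16 h at 42°C to duplicate-spotted 68-mer oligo arrays. Six individual comparisons analyzed statistically.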

Candida parapsilosis [9] = test: Increase in CGD gene ortholog accession number orf19.7097 expression in Candida parapsilosis CLIB214 at 50 uM after 2 hrs by microarray based transcriptional profiling relative to control; format: functional; how it was run: as §1
Candida parapsilosis [10] = test: Decrease in CGD gene ortholog accession number orf19.3434 expression in Candida parapsilosis CLIB214 at 50 uM after 2 hrs by microarray based transcriptional profiling relative to control; format: functional; how it was run: as §3
Candida parapsilosis [11] = test: Increase in CGD gene ortholog accession number orf19.1457 expression in Candida parapsilosis CLIB214 at 50 uM after 2 hrs by microarray based transcriptional profiling relative to control; format: functional; how it was run: as §1
Candida parapsilosis [12] = test: Antifungal activity against Candida parapsilosis CLIB214 assessed as growth inhibition at 50 uM added after 2 hrs of bacterial growth measured after 2 hrs; format: functional; details: Lodderomyces parapsilosis, CLIB214, 2 h
How it was run: (§4)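 Overnight YPD culture at 30°C diluted to A600 0.2 in YPD. Farnesol added to 50 μM final at 2, 4, 6 or 8 h of growth (A600 about 0.8 at 4 h, 2.3 at 6 h, 6 at 8 h). Growth compared with methanol controls by A600 or cell counts.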

Candida parapsilosis [13] = test: Decrease in ERG1 gene expression in Candida parapsilosis CLIB214 at 50 uM after 2 hrs by microarray based transcriptional profiling relative to control; format: functional; how it was run: as §1
Candida parapsilosis [14] = test: Antifungal activity against Candida parapsilosis CLIB214 assessed as reduction of biofilm formation at 100 uM added 4 hrs after […] growth by crystal violet assay; format: functional; design: scale not given: the % may be the effect or the level left
How it was run: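 Cells grown overnight in YNB, diluted to A600 1, and left to adhere 2 h at 37°C. Nonadherent cells washed off with PBS, then fresh YNB added and plates incubated 24 h at 37°C. Biofilms stained with 0.1% crystal violet for 15 min at 30°C, destained 4 h in 33% acetic acid, and read at A570.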

Candida parapsilosis [15] = test: Decrease in CGD gene ortholog accession number orf19.1728 expression in Candida parapsilosis CLIB214 at 50 uM after 2 hrs by microarray based transcriptional profiling relative to control; format: functional; how it was run: as §3
Candida parapsilosis [16] = test: Effect on GAD1 gene expression in Candida parapsilosis CLIB214 by microarray based transcriptional profiling; format: functional, organism-based; how it was run: as §1
Candida parapsilosis [17] = test: Increase in CGD gene ortholog accession number orf19.7353 expression in Candida parapsilosis CLIB214 at 50 uM after 2 hrs by microarray based transcriptional profiling relative to control; format: functional; how it was run: as §1
Candida parapsilosis [18] = test: Reduction in GCN3 gene expression in Candida parapsilosis CLIB214 by RT-PCR; format: functional
How it was run: (§5)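 Cultures in YPD at 30°C, diluted to A600 0.2; 50 μM farnesol (final) or methanol added at 4 h, RNA harvested 2 h later. RT-PCR: 95°C hot start 1 min 30 s, then 26 cycles (95°C 40 s, 55°C 2 min, 72°C 3 min), final 72°C 5 min; each gene signal normalized to ACT1.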

Candida parapsilosis [19] = test: Antifungal activity against Candida parapsilosis CLIB214 assessed as growth inhibition at 50 uM added after 6 hrs of bacterial growth measured after 2 hrs; format: functional; details: Lodderomyces parapsilosis; how it was run: as §4
Candida parapsilosis [20] = test: Increase in REG1 gene expression in Candida parapsilosis CLIB214 at 50 uM after 2 hrs by microarray based transcriptional profiling relative to control; format: functional; how it was run: as §2
Candida parapsilosis [21] = test: Increase in GRP2 gene expression in Candida parapsilosis CLIB214 by RT-PCR; format: functional, organism-based; how it was run: as §5
Candida parapsilosis [22] = test: Increase in STP2 gene expression in Candida parapsilosis CLIB214 at 50 uM after 2 hrs by microarray based transcriptional profiling relative to control; format: functional; how it was run: as §2
Candida parapsilosis [23] = test: Decrease in CGD gene ortholog accession number orf19.194 expression in Candida parapsilosis CLIB214 at 50 uM after 2 hrs by microarray based transcriptional profiling relative to control; format: functional; how it was run: as §3
Candida parapsilosis [24] = test: Decrease in CGD gene ortholog accession number orf19.7325 expression in Candida parapsilosis CLIB214 at 50 uM after 2 hrs by microarray based transcriptional profiling relative to control; format: functional; how it was run: as §1

**Q.** Which “fold change (FC)” value (Candida parapsilosis [1]) does the source give for `CC(C)=CCC/C(C)=C/CC/C(C)=C/CO` [FARNESOL] here?
**A.** Its value is 1.65.

**Q.** And the “fold change (FC)” value (Candida parapsilosis [2])?
**A.** Its value is 1.56.

**Q.** And the Activity (Candida parapsilosis [3])?
**A.** Its Activity is “Active”.

**Q.** And the “fold change (FC)” value (Candida parapsilosis [4])?
**A.** Its value is 2.81.

**Q.** And the “fold change (FC)” value (Candida parapsilosis [5])?
**A.** The value was 1.74.

**Q.** And the Activity (Candida albicans)?
**A.** The Activity was 80%.

**Q.** What about the “fold change (FC)” value (Candida parapsilosis [6]) of the same molecule?
**A.** Its value is 1.55.

**Q.** And the “fold change (FC)” value (Candida parapsilosis [7])?
**A.** The value was 1.67.

**Q.** What about the “fold change (FC)” value (Candida parapsilosis [8]) of the same molecule?
**A.** The value was 1.96.

**Q.** And the “fold change (FC)” value (Candida parapsilosis [9])?
**A.** Its value is 1.86.

**Q.** What about the “fold change (FC)” value (Candida parapsilosis [10]) of the same molecule?
**A.** Its value is 1.8.

**Q.** What about the “fold change (FC)” value (Candida parapsilosis [11]) of the same molecule?
**A.** The value was 1.55.

**Q.** What about the inhibition at 50 µM (Candida parapsilosis [12]) of the same molecule?
**A.** Its inhibition at 50 µM is 68.5%.

**Q.** What about the “fold change (FC)” value (Candida parapsilosis [13]) of the same molecule?
**A.** Its value is 2.24.

**Q.** And the Activity (Candida parapsilosis [14])?
**A.** The Activity was 30%.

**Q.** What about the “fold change (FC)” value (Candida parapsilosis [15]) of the same molecule?
**A.** The value was 1.59.

**Q.** And the Activity (Candida parapsilosis [16])?
**A.** The Activity was “inactive”.

**Q.** What about the “fold change (FC)” value (Candida parapsilosis [17]) of the same molecule?
**A.** Its value is 2.14.

**Q.** And the “fold change (FC)” value (Candida parapsilosis [18])?
**A.** Its value is 1.54.

**Q.** What about the inhibition at 50 µM (Candida parapsilosis [19]) of the same molecule?
**A.** Its inhibition at 50 µM is 40.5%.

**Q.** And the “fold change (FC)” value (Candida parapsilosis [20])?
**A.** Its value is 1.56.

**Q.** And the Activity (Candida parapsilosis [21])?
**A.** Its Activity is “Active”.

**Q.** What about the “fold change (FC)” value (Candida parapsilosis [22]) of the same molecule?
**A.** Its value is 1.63.

**Q.** What about the “fold change (FC)” value (Candida parapsilosis [23]) of the same molecule?
**A.** Its value is 1.84.

**Q.** And the “fold change (FC)” value (Candida parapsilosis [24])?
**A.** The value was 1.67.
